Reference: ChEMBL document CHEMBL4011654, “Mitochondria-Targeted Lupane Triterpenoid Derivatives and Their Selective Apoptosis-Inducing Anticancer Mechanisms” (J Med Chem, 2017)
The source made the active and inactive calls. The calls are words filed in the database; no cut-off is given here.

Columns and labels:
K562 [1] = test: Induction of mitochondrial membrane depolarization in human K562 cells assessed as cells with mitochondrial membrane potential loss at 1 uM after 48 hrs by JC-1 staining based flow cytometric analysis (reference value: 1.89 to 2.23%); format: functional
A549 = test: Cytotoxicity against human A549 cells assessed as cell growth inhibition after 48 hrs by MTT assay; format: functional, cell-based; conditions: A549, 48 h
Summary of the method: (§1)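 Adherent cells seeded at 5000/well, left 16−24 h, then exposed 48 h at 37 °C, 5% CO2 in RPMI with 10% FBS. Medium refreshed, MTT added for 4 h at 37 °C, medium removed, formazan dissolved in DMSO, OD570 read. IC50 taken as concentration inhibiting growth by 50%; triplicate.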

K562 [2] = test: Induction of mitochondrial membrane depolarization in human K562 cells assessed as cell with intact mitochondrial membrane potential at 1 uM after 48 hrs by JC-1 staining based flow cytometric analysis (reference value: 97.63 to 97.67%); format: functional
Summary of the method: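 K562 seeded at 4 × 10^5 cells/well, after 12 h treated 48 h. Cells washed in ice-cold PBS, loaded with JC-1 ([…]) at 37 °C for 15 min, rinsed, and analysed by flow cytometry (% cells with red aggregates) and fluorescence microscopy (red aggregates vs green monomers).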

L02 = test: Cytotoxicity against human HL-7702 cells assessed as cell growth inhibition after 48 hrs by MTT assay; format: cell-based; conditions: L02, 48 h; summary of the method: as §1
K562 [3] = test: Induction of apoptosis in human K562 cells assessed as early apoptotic cells at 0.4 uM after 48 hrs by Annexin V-FITC/propidium iodide-staining based flow cytometric analysis (reference value: 0.92 to 1.45%); format: functional
Summary of the method: (§2)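 K562 seeded at 4 × 10^5 cells/well, 12 h, then exposed 48 h. Cells washed in ice-cold PBS, suspended in binding buffer, stained with annexin V-FITC and PI for 15 min at room temperature in the dark, and read by flow cytometry within 1 h. Cells counted as early/late apoptotic as % of total; n = 3.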

K562 [4] = test: Induction of apoptosis in human K562 cells assessed as necrotic cells at 1.2 uM after 48 hrs by Annexin V-FITC/propidium iodide-staining based flow cytometric analysis (reference value: 0.13 to 0.27%); format: functional; summary of the method: as §2
ECa-109 cell line = test: Cytotoxicity against human ECA109 cells assessed as cell growth inhibition after 48 hrs by MTT assay; format: functional, cell-based; conditions: ECa-109, 48 h; summary of the method: as §1
K562 [5] = test: Induction of apoptosis in human K562 cells assessed as late apoptotic cells at 1.2 uM after 48 hrs by Annexin V-FITC/propidium iodide-staining based flow cytometric analysis (reference value: 2.25 to 2.67%); format: functional; summary of the method: as §2
K562 [6] = test: Induction of apoptosis in human K562 cells assessed as decrease in cytochrome c level in mitochondria up to 4 uM after 48 hrs by Western blot analysis; format: functional, cell-based
Summary of the method: (§3)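 K562 treated 48 h, then lysed on ice for 30 min; cytosolic and mitochondrial fractions isolated by kit where needed, protein measured by BCA. 60 μg/lane run on SDS-PAGE, transferred to PVDF, blocked in 5% milk/TBST for 4 h. Probed for cytochrome c, caspase-9, caspase-3 (total/cleaved), PARP; alkaline phosphatase secondary.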

K562 [7] = test: Induction of mitochondrial membrane depolarization in human K562 cells assessed as cells with mitochondrial membrane potential loss at 4 uM after 48 hrs by JC-1 staining based flow cytometric analysis (reference value: 1.89 to 2.23%); format: functional
K562 [8] = test: Induction of apoptosis in human K562 cells assessed as increase in cytosolic cytochrome c level up to 4 uM after 48 hrs by Western blot analysis; format: functional, cell-based; summary of the method: as §3
K562 [9] = test: Induction of apoptosis in human K562 cells after 48 hrs by Annexin V-FITC/propidium iodide-staining based flow cytometric analysis; format: functional, cell-based; summary of the method: as §2
K562 [10] = test: Induction of apoptosis in human K562 cells assessed as viable cells at 0.8 uM after 48 hrs by Annexin V-FITC/propidium iodide-staining based flow cytometric analysis (reference value: 95.75 to 96.56%); format: functional; conditions: K562, 48 h, read-out: Activity; summary of the method: as §2

SMILES: C=C(C)[C@@H]1CC[C@]2(COC(=O)CCCC[P+](c3ccccc3)(c3ccccc3)c3ccccc3)CC[C@]3(C)[C@H](CC[C@@H]4[C@@]5(C)CC[C@H](O)C(C)(C)[C@@H]5CC[C@]43C)[C@@H]12.[Br-]
- Activity (K562 [1]): 6.47%
- IC50 (A549): 610 nM
- Activity (K562 [2]): 93.08%
- IC50 (L02): 6620 nM
- Activity (K562 [3]): 6.68%
- Activity (K562 [4]): 4.41%
- IC50 (ECa-109 cell line): 780 nM
- Activity (K562 [5]): 38.25%
- Activity (K562 [6]): Active
- Activity (K562 [7]): 61.4%
- Activity (K562 [8]): Active
- Activity (K562 [9]): Dose-dependent effect
- viability at 0.8 µM (K562 [10]): 63.2%
